# Screens deposited in PubChem by Broad Institute.
# The sample as a whole holds a higher share of hits than the screen did.
# IDH1 mut inh – inhibitors of human IDH1 R132H; IDH1 R132H reductase, diaphorase/resazurin fluorescence, 60 min; inhibition, % at 10 µM; O75874; hit rate 0.18% among 70,000; AID 624101; in the data active means inhibition above about 34%; inconclusive means no clear call, values can overlap the other calls; inactive means below about 11%;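 further: 0% = DMSO and 100% = no enzyme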
# Target sequence (O75874 whole entry R132H): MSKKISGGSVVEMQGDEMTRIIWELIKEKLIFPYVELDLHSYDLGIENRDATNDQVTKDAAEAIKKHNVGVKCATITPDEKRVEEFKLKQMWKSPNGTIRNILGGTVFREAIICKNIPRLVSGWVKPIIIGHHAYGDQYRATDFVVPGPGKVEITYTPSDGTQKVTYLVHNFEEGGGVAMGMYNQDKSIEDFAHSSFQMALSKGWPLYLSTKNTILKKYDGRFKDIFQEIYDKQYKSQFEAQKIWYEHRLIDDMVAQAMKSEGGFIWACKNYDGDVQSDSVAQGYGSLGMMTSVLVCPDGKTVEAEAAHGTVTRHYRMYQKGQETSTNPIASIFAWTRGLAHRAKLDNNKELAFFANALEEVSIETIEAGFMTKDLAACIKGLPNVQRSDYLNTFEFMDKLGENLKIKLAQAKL
# T cruzi growth-1 – T. cruzi proliferation inhibition. hit rate 5.9% among 77,000. inhibition, % at 8.34 µM. T. cruzi beta-gal in NIH3T3, GalScreen luminescence, 90 h;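 active means mean inhibition above about 93%, with at least 55% of replicates each passing it, limit read from the data, passing the limit was not always enough; inconclusive means only one of those two conditions holds; inactive means neither condition holds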
# KDM4C inh – KDM4C (human) demethylase inhibition; Q9H3R0; GST-KDM4C 2-372, H3K9me3 peptide, LANCE TR-FRET; inhibition, % at 12.5 µM; hit rate 0.15% among 96,000; AID 720574;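 active means mean replicate inhibition above about 25%, with at least 55% of replicates also reaching it, limit read from the data, passing the limit was not always enough; inconclusive means only one of those two conditions met; inactive means neither condition met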
#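 Test system: N-terminal GST-fused human GASC-1 (KDM4C) fragment, residues 2-372; quantity: GASC-1 enzyme at 10 nM final in reaction; dosing: single dose; schedule: 30 min demethylation and 1 h detection at room temperature; signal: LANCE TR-FRET, excitation 340 nm, emissions 618 and 671 nm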
# T cruzi growth-2 – Trypanosoma cruzi proliferation inhibition; shares compounds with T cruzi growth-1; T. cruzi beta-gal in NIH3T3, GalScreen luminescence, 90 h; inhibition, % at 8.35 µM; hit rate 72% among 5,600; AID 651739;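 active means mean replicate inhibition above about 95% and at least 55% of replicates individually reaching it, limit read from the data; inconclusive means only one of the two criteria is met; inactive means neither criterion is met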
# T cruzi growth-3 – inhibitors of T. cruzi proliferation | shares compounds with T cruzi growth-1 | T. cruzi beta-gal in NIH3T3, GalScreen luminescence, 90 h | inhibition, % at 2.09 µM | hit rate 21% among 5,600;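 active means mean inhibition above about 95%, with at least 55% of replicates also reaching it, limit read from the data; inconclusive means meets just one of the two conditions; inactive means meets neither condition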;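 further: plate controls were neutral control median for no effect and positive control median for full effect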
# 3T3 cytotox – NIH/3T3 (mouse) viability loss; NIH/3T3 viability, CellTiter-Glo ATP luminescence, 90 h; hit rate 14% among 5,600; AID 651742; cytotoxicity (signal decrease), % at 8.35 µM; shares compounds with T cruzi growth-1;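 active means mean signal decrease across replicates above about 35% based on untreated-well scatter, with enough replicates individually passing, limit read from the data; inconclusive means no rule stated though some were filed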;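 further: 0% = median of neutral control wells and 100% = median of positive control wells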
# NIH3T3 tox 2 – kills mouse NIH/3T3 fibroblasts | AID 651744 | NIH/3T3 viability, CellTiter-Glo ATP luminescence, 90 h | inhibition, % at 24.9 µM | hit rate 56% among 5,600 | shares compounds with T cruzi growth-1;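 active means mean loss of cell viability signal at or above a set limit, and enough replicates individually reaching it; inconclusive means meets only the mean limit or only the replicate share; inactive means meets neither condition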;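 further: 0% = median of neutral control wells and 100% = median of positive control wells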
# * marks the source's active call; other numbers are inactive results; ? = inconclusive; / = no result shown.
SMILES,IDH1 mut inh,T cruzi growth-1,KDM4C inh,T cruzi growth-2,T cruzi growth-3,3T3 cytotox,NIH3T3 tox 2
COC(=O)CCCCCCC(=O)N/N=C/c1ccc(OC)c(O)c1,0,/,/,/,/,/,/
C[C@@H]1CN([C@H](C)CO)S(=O)(=O)c2ccc(-c3ccccc3)cc2O[C@H]1CN(C)Cc1ccccc1,0,63,11,/,/,/,/
COC1=CC(=O)OC(CCc2ccc(OC)c(OC)c2)C1 (stereo unspecified),0,/,/,/,/,/,/
COc1ccccc1-c1cnc2c(c1)C(=O)N([C@H](C)CO)C[C@H](C)[C@H](CN(C)C(C)=O)O2,-12,?,4,35,2,19,-6
O=C(c1ccccc1)N1CC2(C1)[C@H](c1ccccc1)[C@H](CO)N2CC1CC1,/,/,1,/,/,/,/
COCC#Cc1ccc2c(c1)O[C@@H](CN(C)CC1CCCCC1)[C@H](C)CN([C@@H](C)CO)S2(=O)=O,0,?,2,103*,90,?,105*
O=C(C[C@@H]1C[C@H]2c3cc(NS(=O)(=O)c4ccccc4)ccc3O[C@H]2[C@@H](CO)O1)N1CCOCC1,0,46,0,/,/,/,/
CC(=O)NCCc1c(C(=O)O)[nH]c2ccc(C(C)=O)cc12,0,/,/,/,/,/,/
C[C@@H]1CCCCO[C@H](CN(C)C(=O)Nc2cccc3ccccc23)[C@H](C)CN([C@H](C)CO)C(=O)c2cc(NS(=O)(=O)c3ccc(Cl)cc3)ccc2O1,-1,105*,-2,108*,113*,9,-1
Cc1ccc2c(C)c(C(=O)Nc3sc4c(c3C(=O)NCc3cccnc3)CCCC4)oc2c1,0,/,/,/,/,/,/
COc1ccc(C(CC(=O)O)C(=O)O)cc1OC (stereo unspecified),0,/,/,/,/,/,/
COc1ccc(-c2nnc(SCC(=O)Nc3ccc(Br)c(C)c3C)n2C)cc1,0,/,/,/,/,/,/
CN(C)CC(=O)N1[C@H](C#N)[C@@H](c2ccc(C#CC3CCCCC3)cc2)[C@H]1CO,0,109*,0,107*,73,1,102*
COCC(=O)Nc1ccc2c(c1)C(=O)N(C)C[C@@H](OC)[C@H](C)CN(Cc1ccncc1)[C@H](C)CO2,0,-43,0,/,/,/,/
O=C(CSc1nc2ccccc2o1)Nc1ccc(Br)cc1Cl,0,/,/,/,/,/,/
O=C(C[C@@H]1C[C@H]2c3cc(NC(=O)c4ccc5c(c4)OCO5)ccc3O[C@H]2[C@@H](CO)O1)NCc1ccc(Oc2ccccc2)cc1,0,120*,-1,75,6,45*,94*
COc1ccc(NC(=O)N(C)C[C@@H]2Oc3cc(C#CCN(C)C)ccc3S(=O)(=O)N([C@H](C)CO)C[C@@H]2C)cc1,-11,60,5,/,/,/,/
CN1C(=O)c2cc(NC(=O)c3cccc(Cl)c3)ccc2OC[C@H]2O[C@@H](CC(=O)NC3CCCCC3)CC[C@H]21,/,107*,-2,104*,45,27,38*
CCOc1cc(OCC)cc(C(=O)N[C@@H](Cc2ccc(N=[N+]=[N-])cc2)C(=O)OC)c1,0,/,/,/,/,/,/
O=C(Nc1ccc(S(=O)(=O)Nc2ncccn2)cc1)c1cccc(I)c1,0,/,/,/,/,/,/
COC(=O)CCCCCCC(=O)N/N=C/c1ccc(S(=O)(=O)O)o1,0,/,/,/,/,/,/
Cc1nnc2sc(-c3ccccc3NC(=S)NC(=O)CC34CC5CC(CC(C5)C3)C4)nn12,1,/,/,/,/,/,/
Cc1ccc(S(=O)(=O)Nc2ccc3c(c2)C(=O)N([C@@H](C)CO)C[C@@H](C)[C@H](CN(C)C(=O)Nc2ccc(F)cc2)OCCCC[C@@H](C)O3)cc1,1,?,0,101*,82,9,24
COc1ccc(NC(=O)Nc2ccc3c(c2)C(=O)N([C@@H](C)CO)C[C@H](C)[C@@H](CN(C)Cc2ccc(Cl)c(Cl)c2)OCCCC[C@@H](C)O3)cc1,0,126*,-1,102*,114*,-5,28
O=C(COc1ccc(Cl)cc1Cl)Nc1ccccc1CO,1,/,/,/,/,/,/
SMILES,IDH1 mut inh,T cruzi growth-1,KDM4C inh,T cruzi growth-2,T cruzi growth-3,3T3 cytotox,NIH3T3 tox 2
C[C@H]1CCCCO[C@@H](CN(C)C(=O)Nc2ccc(C(F)(F)F)cc2)[C@@H](C)CN([C@@H](C)CO)C(=O)c2cc(NC(=O)NC3CCCCC3)ccc2O1,0,123*,0,101*,113*,-10,2
C[C@H](O)C#Cc1ccc2c(c1)O[C@H](CN(C)CC1CCCCC1)[C@H](C)CN([C@H](C)CO)S2(=O)=O,2,/,-1,/,/,/,/
N#C[C@H]1[C@@H](c2ccccc2)[C@H](CO)N1S(=O)(=O)c1cccc(F)c1,/,-11,1,/,/,/,/
COc1ccc(C#Cc2cnc3c(c2)C(=O)N([C@@H](C)CO)C[C@@H](C)[C@H](CN(C)C(=O)Nc2cccc(OC)c2)O3)cc1,/,?,-4,110*,89,2,9
Cc1cccc(S(=O)(=O)N2CCCCN3[C@H](CO)[C@H](c4ccc(C#CC(C)C)cc4)[C@@H]3C2)c1,/,97*,-1,98*,100*,37*,105*
Cc1ccc(-c2ccc3c(c2)O[C@@H](CN(C)Cc2cccnc2)[C@@H](C)CN([C@@H](C)CO)S3(=O)=O)cc1,8,102*,2,92,81,52*,94*
Cc1cccc(-c2ccc([C@@H]3[C@@H](CO)N4CCCCN(S(=O)(=O)c5cn(C)cn5)C[C@H]34)cc2)c1,/,102*,0,11,-16,9,9
COc1ccc(C#Cc2ccc([C@H]3[C@H](CO)N4CCCCN(C(=O)c5ccncc5)C[C@@H]34)cc2)cc1,/,116*,-1,114*,70,28,97*
C[C@H]1CN([C@@H](C)CO)S(=O)(=O)c2ccc(-c3cncnc3)cc2O[C@H]1CN(C)Cc1cccnc1,/,29,-2,/,/,/,/
C[C@H]1CCCCO[C@@H](CN(C)C(=O)Nc2ccc3c(c2)OCO3)[C@@H](C)CN([C@@H](C)CO)C(=O)c2cc(NC(=O)NC3CCCCC3)ccc2O1,/,118*,-3,113*,67,-3,-12
CC=Cc1ccc2n(c1=O)C[C@H]1[C@H](CO)[C@@H](C(=O)NCCC)[C@@H]2N1CC1CCOCC1 (mixture of isomers),/,-12,-1,/,/,/,/
CCc1csc(N2[C@H](CO)[C@@H](c3ccc(-c4cccc(F)c4)cc3)[C@@H]2C#N)n1,/,85,-2,/,/,/,/
COc1ccc(/C=N/NC(=O)c2ccccn2)cc1O,-1,/,/,/,/,/,/
COc1ccc(-c2ccc([C@H]3[C@H](C#N)N(C(=O)NC(C)C)[C@H]3CO)cc2)cc1,/,90,-1,/,/,/,/
C#CCOc1ccc(/C=N/NC(=O)c2ccccc2O)cc1,0,/,/,/,/,/,/
C[C@@H]1CN([C@@H](C)CO)C(=O)c2cc(NC(=O)Cc3ccccc3)ccc2O[C@@H]1CN(C)Cc1ccc(C(=O)Nc2ccccc2N)cc1,/,44,-1,/,/,/,/
C[C@@H]1CN([C@@H](C)CO)S(=O)(=O)c2ccc(-c3ccc(F)cc3)cc2O[C@@H]1CN(C)C(=O)C1CCCCC1,/,98,-2,/,/,/,/
COc1ccc(S(=O)(=O)Nc2ccc3c(c2)C(=O)N([C@H](C)CO)C[C@H](C)[C@@H](CN(C)S(=O)(=O)c2ccc(OC)cc2)OCCCC[C@@H](C)O3)cc1,0,53,1,/,/,/,/
